The nature of series [1]: Intrinsic clearance in human hepatocytes assessed per 10^6 cells at 5 uM. The series is classed as ADME, cell-based, Hepatocyte.
Series [2] is described as follows: Metabolic stability in mouse liver microsomes assessed as parent compound remaining in presence of NADPH by LC-MS/MS method. The series is classed as ADME. The essentials:
(§1)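 Compound incubated with liver microsomes (human or mouse) plus NADPH at 37 °C. Loss of parent was followed by LC-MS-MS and reported as percent. Stability bands: low <40%, medium 40–60%, high >60%.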
(Liver microsomes are vesicles of endoplasmic reticulum, rich in cytochrome P450 enzymes.)

A short description of series [3]: Absolute oral bioavailability in Balb/c mouse at 10 mg/kg. The series is classed as ADME, organism-based. As to conditions: in vivo. In outline: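 Male Balb/c mice dosed once orally at 10 mg/kg and once intravenously at 3 mg/kg. Either 4 animals per route were profiled individually, or sparse sampling used 24 mice with 3 per time point for mean profiles. Absolute oral bioavailability was derived from the two routes.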

Series [4] can be described thus: Metabolic stability in human liver microsomes assessed as parent compound remaining in presence of NADPH by LC-MS/MS method. The series is classed as ADME. The essentials:
as §1

Series [5] is described as follows: Apparent permeability across human Caco2 cells after 2 hrs by LC-MS method. The series is classed as ADME, cell-based. As to conditions: Caco-2. The essentials: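 Caco-2 monolayers checked for integrity, then dosed alongside high- and low-permeability controls. Apical and basal samples taken at 2 h. Four transport conditions: A-B at pH 6.5/7.4 (0% or 0.5% BSA apical, 5% BSA basal), and A-B and B-A at pH 7.4/7.4 (0.5% BSA both sides). Compound quantified by LC/MS. Rapid transport defined as Papp >20 nm/s.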
(In general: Passage across Caco-2 layers is used to estimate intestinal permeability.)

Series [6] deals with Mu-type opioid receptor (Homo sapiens) (UniProt P35372). As to the kind of experiment: Displacement of [3H]DAMGO from recombinant human mu opioid receptor expressed in HEK293 cells at 10 uM after 60 mins by scintillation counting method relative to control. Type of series: cell-based. On the technique in general: Loss of bound radioactivity is the signal in a displacement assay; it reports binding, not function.
Chain of Mu-type opioid receptor (Homo sapiens) (P35372 whole entry): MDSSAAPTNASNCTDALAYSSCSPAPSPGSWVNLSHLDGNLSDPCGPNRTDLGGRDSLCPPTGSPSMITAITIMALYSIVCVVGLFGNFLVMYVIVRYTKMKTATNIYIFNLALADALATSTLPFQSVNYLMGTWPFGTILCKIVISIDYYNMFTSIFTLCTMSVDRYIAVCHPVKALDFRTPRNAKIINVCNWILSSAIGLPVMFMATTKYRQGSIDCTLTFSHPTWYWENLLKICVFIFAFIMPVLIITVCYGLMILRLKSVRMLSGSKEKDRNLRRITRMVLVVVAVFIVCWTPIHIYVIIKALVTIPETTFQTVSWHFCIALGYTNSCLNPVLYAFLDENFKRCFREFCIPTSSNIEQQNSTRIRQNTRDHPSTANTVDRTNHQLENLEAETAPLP

The target of series [7] is T1, C-X-C chemokine receptor type 3 (Homo sapiens) (UniProt P49682).
T1 sequence (whole entry): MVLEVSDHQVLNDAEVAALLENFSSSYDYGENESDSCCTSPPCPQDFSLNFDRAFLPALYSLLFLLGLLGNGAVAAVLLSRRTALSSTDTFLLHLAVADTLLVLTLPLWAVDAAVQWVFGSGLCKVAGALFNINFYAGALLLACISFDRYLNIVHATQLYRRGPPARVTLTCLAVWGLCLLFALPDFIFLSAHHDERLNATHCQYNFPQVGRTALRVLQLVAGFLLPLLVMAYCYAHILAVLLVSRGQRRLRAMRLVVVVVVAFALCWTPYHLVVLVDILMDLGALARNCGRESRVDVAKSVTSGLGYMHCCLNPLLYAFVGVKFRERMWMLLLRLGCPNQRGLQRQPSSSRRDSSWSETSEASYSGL
Nature of the series: Displacement of [125I]-CXCL10 from human recombinant CXCR3 transfected in Flp-In-CHO cell membranes at 10 uM after 60 mins by gamma counting method relative to control.

For series [8], the target named is T2, C-X-C chemokine receptor type 3 (Homo sapiens, UniProt P49682).
T2 sequence (P49682 whole entry): T1 sequence (whole entry)
Nature of the series: Displacement of [125I]-CXCL10 from human recombinant CXCR3 transfected in Flp-In-CHO cell membranes after 60 mins by gamma counting method.

In series [9] the target is T3, Alpha-1A adrenergic receptor (Homo sapiens) (UniProt P35348).
T3 sequence (whole entry): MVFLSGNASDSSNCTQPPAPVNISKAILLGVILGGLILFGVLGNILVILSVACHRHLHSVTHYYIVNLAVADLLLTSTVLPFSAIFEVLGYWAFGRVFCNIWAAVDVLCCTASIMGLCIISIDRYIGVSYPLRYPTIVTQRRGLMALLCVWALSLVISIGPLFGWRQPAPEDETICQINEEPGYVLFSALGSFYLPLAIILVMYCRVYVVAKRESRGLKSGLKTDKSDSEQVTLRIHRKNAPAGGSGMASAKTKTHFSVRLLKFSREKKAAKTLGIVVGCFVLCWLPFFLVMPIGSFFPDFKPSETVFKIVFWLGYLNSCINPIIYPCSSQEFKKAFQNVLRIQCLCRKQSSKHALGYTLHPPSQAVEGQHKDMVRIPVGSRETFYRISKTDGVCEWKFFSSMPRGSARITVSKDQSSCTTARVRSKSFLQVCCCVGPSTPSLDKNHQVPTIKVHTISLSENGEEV
Nature of the series: Displacement of [3H]prazosin from recombinant human alpha 1A adrenergic receptor expressed in CHO cells at 10 uM after 60 mins by scintillation counting method relative to control. The series is classed as cell-based.

The target of series [10] is T4, Muscarinic acetylcholine receptor M2 (Homo sapiens) (UniProt P08172).
T4 sequence (whole entry): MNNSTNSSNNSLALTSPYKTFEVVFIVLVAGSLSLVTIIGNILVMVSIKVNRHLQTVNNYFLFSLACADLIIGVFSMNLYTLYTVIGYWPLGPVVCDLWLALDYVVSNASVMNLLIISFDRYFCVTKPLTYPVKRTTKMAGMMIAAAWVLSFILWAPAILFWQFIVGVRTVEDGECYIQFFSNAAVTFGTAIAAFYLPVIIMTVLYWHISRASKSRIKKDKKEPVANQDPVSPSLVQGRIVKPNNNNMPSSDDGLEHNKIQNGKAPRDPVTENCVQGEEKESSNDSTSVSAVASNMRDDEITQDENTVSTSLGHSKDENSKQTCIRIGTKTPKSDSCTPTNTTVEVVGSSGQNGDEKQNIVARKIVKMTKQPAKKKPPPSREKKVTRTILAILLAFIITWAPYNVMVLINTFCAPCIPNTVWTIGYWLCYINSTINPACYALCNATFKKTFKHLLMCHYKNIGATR
As to the kind of experiment: Displacement of [3H]AF-DX384 from recombinant human muscarinic M2 receptor expressed in CHO cells at 10 uM after 60 mins by scintillation counting method relative to control. The series is classed as cell-based.

As to `COc1cc(CN(C[C@H]2CC[C@H](C(=O)O)CC2)[C@@H](C)c2ccc(Cl)cc2)ccc1OCCn1c(=O)ccn(C)c1=O`, the CLH in series [1] was found to be 0.159 mL/h. The figures for the Stability in series [2] and in series [4] were 76% and 62%, respectively. The bioavailability in [3] stood at 26.7%. Also, the Papp at 2 h in [5] was 80.1 nm/s.

Take `COc1cc(CN(C[C@H]2CC[C@H](C(=O)O)CC2)[C@@H](C)c2ccc(Cl)cc2)ccc1OCCN1C(=O)CCC1=O`: the Stability in series [2] and in [4] was 91% each time. In [3], the bioavailability was 13.3%. For the same compound, in series [5], the Papp at 2 h worked out at 52.8 nm/s. The inhibition in series [6] is 74%.

As to `COc1cc(CN(C)C(C)c2ccc3c(c2)CCO3)cc(OCCCN2C(=O)CCC2=O)c1` (stereo not drawn), the inhibition in [7] turned out to be 15%.

For the compound `Cc1cc(CN(C[C@H]2CC[C@H](C(=O)O)CC2)[C@@H](C)c2ccc(Cl)cc2)ccc1OCCN1C(=O)CN(C)C1=O`, the IC50 in series [8] came to 0.099 µM. This compound gave a CLH in [1] of 0.234 mL/h. The Stability is recorded as 100% in series [2] and 63% in series [4]. Further, in series [3], the bioavailability is 63.3%. Besides, the Papp at 2 h in [5] was determined as 157 nm/s.

`COc1cc(CN(C[C@H]2CC[C@H](C(=O)O)CC2)C2CCc3cc(Cl)ccc32)ccc1OCCN1C(=O)CCC1=O` (stereo partly drawn): the IC50 in series [8] worked out at 0.024 µM. The inhibition in series [9] is 52%; in series [10], 0%; in [6], 63 to 64%. Besides, the Stability in [2] amounted to 78%; in [4], 66%. The Papp at 2 h in [5] was 89.8 nm/s.

Consider `COc1cc(CN(CCCC(=O)O)C(C)c2ccc3c(c2)CCO3)ccc1OCCN1C(=O)CCC1=O` (stereo not drawn), for which the half-inhibitory concentration (IC50) in series [8] stood at 0.21 µM. The results for the Stability in series [2] and in series [4] were 95% and 100%, respectively. This compound registered a bioavailability in series [3] of 2%.

In the case of `COc1cc(CN(C)C(C)c2ccc3c(c2)CCO3)cc(OCCN2C(=O)CCC2=O)c1` (stereo not drawn), the inhibition in series [7] was 4%.

In [1], `COc1cc(CN(C[C@H]2CC[C@H](C(=O)O)CC2)[C@H]2CCc3c2ccc(Cl)c3Cl)ccc1OCCN1C(=O)CCC1=O` displayed a CLH of 0.083 mL/h. Further, the Stability is 81% in series [2] and 75% in [4]. In addition, the inhibition in series [10] came out at 0%. Also, in series [5], the Papp at 2 h was found to be 57 nm/s.

For the compound `CC(c1ccc2c(c1)CCO2)N(Cc1ccc(OCCN2C(=O)CCC2=O)c(Cl)c1)C[C@H]1CC[C@H](C(=O)O)CC1` (stereo partly drawn), the Stability in series [2] worked out at 92%; in [4], 56%. Besides, the inhibition in series [10] was 98%. For the same compound, the Papp at 2 h in [5] was 39.5 nm/s.

As for `COc1cc(CN(C[C@H]2CC[C@H](C(=O)O)CC2)C(C)c2ccc3c(c2)CCO3)ccc1OCCN1C(=O)CCC1=O` (stereo partly drawn), the values for the Stability in [2] and in series [4] were 92% and 98%, respectively. In series [3], this compound yielded a bioavailability of 17.3%. Also, in series [10], the inhibition was 54%. In series [5], the Papp at 2 h was 9.8 nm/s.

For the compound `COc1cc(CN(C[C@H]2CC[C@H](C(=O)O)CC2)[C@H]2CCc3c2ccc(Cl)c3F)ccc1OCCN1C(=O)CCC1=O`, the CLH in series [1] amounted to 0.031 mL/h. The Stability in [2] is reported as 81%; in series [4], 73%. For the same compound, the bioavailability in series [3] turned out to be 47%. Further, in series [10], the inhibition turned out to be 16%. For the same compound, the Papp at 2 h in series [5] was 29.7 nm/s.

Turning to `CC(c1ccc2c(c1)CCO2)N(C)Cc1ccc2c(c1)OCCN2CCN1C(=O)CCC1=O` (stereo not drawn), the inhibition in series [7] worked out at 7%.

As to `COc1cc(CN(C[C@H]2CC[C@H](C(=O)O)CC2)C(C)c2ccc3c(c2)CCO3)ccc1OCCN1C(=O)CSC1=O` (stereo partly drawn), the Stability in series [2] and in series [4] was 73% in each case. For the same compound, the inhibition in [10] was 72%; in series [6], 94%. For the same compound, the Papp at 2 h in series [5] stood at 29.3 nm/s.

For `CCc1cc(CN(C[C@H]2CC[C@H](C(=O)O)CC2)[C@H]2CCc3cc(Cl)ccc32)ccc1OCCN1C(=O)CCC1=O`, in series [1], the CLH is 0.069 mL/h. The Stability in [2] came to 96%; in series [4], 94%. Moreover, in series [10], the inhibition stood at 37%. For the same compound, the Papp at 2 h in [5] was 80.2 nm/s.

Consider `COc1ccc(CN(C)C(C)c2ccc3c(c2)CCO3)cc1OCCN1C(=O)CCC1=O` (stereo not drawn), for which the inhibition in series [7] was determined as 18%.

`COc1cc(CN(C[C@H]2CC[C@H](C(=O)O)CC2)[C@H]2CCc3cc(Cl)ccc32)ccc1OCCN1C(=O)CCC1=O`: the CLH in [1] was found to be 0.112 mL/h. In addition, the inhibition in series [9] came to 25%; in [6] it was 43%. Besides, the Stability in [2] was 79%; in series [4] it was 70%. The bioavailability in [3] amounted to 24%. For the same compound, the Papp at 2 h in series [5] was 75.2 nm/s.

For `COc1cc(CN(C)C(C)c2ccc3c(c2)CCO3)ccc1OCCCN1C(=O)CCC1=O` (stereo not drawn), in [7], the inhibition turned out to be 39%.

In series [1], `Cc1cc(CN(C[C@H]2CC[C@H](C(=O)O)CC2)[C@@H](C)c2ccc(Cl)cc2)ccc1OCCN1C(=O)CCC1=O` returned a CLH of 0.138 mL/h. Further, the inhibition in series [9] came out at 71%; in series [10], 97%. The figures for the Stability in [2] and in series [4] were 87% and 73%, respectively. The bioavailability in [3] is 93.5%. In addition, the apparent permeability coefficient (Papp) at 2 h in [5] was 195 nm/s.

As to `Cc1cc(CN(C[C@H]2CC[C@H](C(=O)O)CC2)C(C)c2ccc3c(c2)CCO3)ccc1OCCN1C(=O)CCC1=O` (stereo partly drawn), the Stability in series [2] is 87%; in series [4], 70%. Also, the bioavailability in series [3] was found to be 4.1%. The inhibition in series [10] worked out at 99%; in [6], 78%. Besides, in series [5], the Papp at 2 h came out at 22.2 nm/s.

Turning to `CC(c1ccc2c(c1)CCO2)N(C)Cc1ccc2c(c1)OC[C@H](CN1C(=O)CCC1=O)O2` (stereo partly drawn), in series [7], the inhibition was 36%.

Take `COc1cc(CN(C)C(C)c2ccc3c(c2)CCO3)ccc1OCN1C(=O)CCC1=O` (stereo not drawn): the inhibition in series [7] was 8%.

For the compound `COc1cc(CN(Cc2ccc(C(=O)O)cc2)C(C)c2ccc3c(c2)CCO3)ccc1OCCN1C(=O)CCC1=O` (stereo not drawn), in [8], the half-inhibitory concentration (IC50) amounted to 0.12 µM. The figures for the Stability in series [2] and in [4] were 63% and 61%, respectively. In [3], this compound came in with a bioavailability of 9%.

As a reminder, the bioavailability is the share of a dose that reaches the circulation, judged against a reference dose that is usually intravenous. Usually Papp stands for a coefficient for how fast a substance crosses the barrier. A word on the inhibition: it is the share of the control response that was lost under treatment. For orientation: IC50 means the midpoint of a concentration-inhibition curve.

The values above are taken from ChEMBL document CHEMBL3864163, “I. Discovery of a novel series of CXCR3 antagonists. Multiparametric optimization of N,N-disubstituted benzylamines” (Bioorg Med Chem Lett, 2016).
